The source of these data is ChEMBL document CHEMBL4706622, “Comparative study between the anti-P. falciparum activity of triazolopyrimidine, pyrazolopyrimidine and quinoline derivatives and the identification of new PfDHODH inhibitors” (Eur J Med Chem, 2021).

In one data set the test system is HepG2. In words: Cytotoxicity against human HepG2 cells assessed as cell viability after 72 hrs by MTT assay. The class given is cell-based. The settings on record: HepG2, 72 h.
The subject of another data set is Plasmodium falciparum. In words: Antimalarial activity against CQ-sensitive Plasmodium falciparum 3D7 infected in erythrocytes by SYBR Green dye based fluorescence assay. The class given is functional, organism-based.
The target in data set [1] is Dihydroorotate dehydrogenase (quinone), mitochondrial (Homo sapiens) (UniProt Q02127). Description: Inhibition of human DHODH assessed as 2,6-dichloroindophenol reduction at 50 uM by colorimetric method. The procedure, abridged:
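First-stage HsDHODH screen at a single compound concentration of 50 µM, reported as % inhibition. It was run in parallel with the PfDHODH screen.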

Data set [2] is described as follows: Selectivity index, ratio of IC50 for cytotoxicity against human HepG2 cells to IC50 for antimalarial activity against Plasmodium falciparum 3D7. The format is toxicity, cell-based. The note with it: read-out: Ratio IC50.
A short description of data set [3]: Inhibition of Plasmodium falciparum DHODH (159- 569 aa) expressed in Escherichia coli BL21(DE3) cells assessed as 2,6-dichloroindophenol reduction by colorimetric method. In outline: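 Second-stage PfDHODH IC50 determination from concentration–response curves, run only on compounds giving ≥80% inhibition at 50 µM in the single-point screen. PfDHODH final concentration was 50 nM. IC50 was not assigned where substrate consumption could not be measured at some concentrations on the curve.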

Each structure is given as a SMILES string.

Dihydroorotate dehydrogenase (quinone), mitochondrial (Homo sapiens), sequence (Q02127 whole entry): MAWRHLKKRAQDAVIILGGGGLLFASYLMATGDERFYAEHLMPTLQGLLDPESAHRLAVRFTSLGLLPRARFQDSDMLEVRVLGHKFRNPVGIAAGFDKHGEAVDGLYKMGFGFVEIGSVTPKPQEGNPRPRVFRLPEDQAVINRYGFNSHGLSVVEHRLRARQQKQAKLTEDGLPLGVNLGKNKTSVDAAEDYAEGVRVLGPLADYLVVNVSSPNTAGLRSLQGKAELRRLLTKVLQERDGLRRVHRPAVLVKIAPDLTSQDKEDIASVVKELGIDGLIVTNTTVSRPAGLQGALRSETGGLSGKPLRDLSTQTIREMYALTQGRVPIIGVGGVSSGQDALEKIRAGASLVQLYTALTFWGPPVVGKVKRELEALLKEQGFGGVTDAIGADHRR

As usually defined, the IC50 is the concentration that gives 50% inhibition. Usually inhibition stands for the relative decrease from the control value, in per cent. Take `Cc1cc(Nc2ccc(S(=O)(=O)Nc3ccc(C(F)(F)F)cc3)cc2)n2ncnc2n1`: the IC50 with HepG2 was above 100000 nM; in the data set on Plasmodium falciparum it was 150 nM; in data set [3] it was above 50000 nM. In addition, the inhibition in data set [1] came to 0%. Besides, the selectivity ratio in data set [2] is above 667.

On to `O=S(=O)(Nc1ccccc1)c1ccc(Nc2ccnc3cc(Cl)ccc23)cc1`, for which the values for the IC50 with HepG2 and in the data set on Plasmodium falciparum were 92000 nM and 2000 nM, respectively. For the same compound, the selectivity ratio in data set [2] is above 46.

Consider `Cc1cc(Nc2ccc(S(=O)(=O)Nc3ccc4ccccc4c3)cc2)n2nc(C(F)(F)F)nc2n1`, for which the IC50 is above 100000 nM with HepG2, 50 nM in the data set with Plasmodium falciparum and 220 nM in data set [3]. Moreover, in data set [1], the inhibition was 0%. Also, in data set [2], the selectivity ratio is above 2000.

With `Cc1cc(Nc2ccc(S(=O)(=O)Nc3ccccc3)cc2)n2ncnc2n1`, the IC50 is 365000 nM with HepG2, 9100 nM in the data set with Plasmodium falciparum and 800 nM in data set [3]. Further, in data set [1], the inhibition worked out at 0%. Besides, the selectivity ratio in data set [2] is above 40.

Regarding `Cc1cc(Nc2ccc(S(=O)(=O)Nc3ccc(C(F)(F)F)cc3)cc2)n2nc(C)nc2n1`, the IC50 in the data set on HepG2 amounted to 125000 nM; in the data set on Plasmodium falciparum, 390 nM; in data set [3], 600 nM. In addition, in data set [1], the inhibition turned out to be 0%. Moreover, in data set [2], the selectivity ratio is 321.

For the compound `Cc1cc(Nc2ccc(S(=O)(=O)Nc3ccc4ccccc4c3)cc2)n2nc(C)nc2n1`, the IC50 in the data set on HepG2 was 56000 nM; in the data set with Plasmodium falciparum, 640 nM; in data set [3] it was 400 nM. The inhibition in data set [1] worked out at 0%. The selectivity ratio in data set [2] is 87.4.

In the case of `COc1ccc(NS(=O)(=O)c2ccc(Nc3ccnc4cc(Cl)ccc34)cc2)cc1`, the IC50 with HepG2 stood at 92000 nM; with Plasmodium falciparum, 2800 nM. For the same compound, in data set [2], the selectivity ratio was above 33.

Consider `C[C@H]1[C@H](OC(=O)CCC(=O)O)O[C@@H]2O[C@@]3(C)CC[C@H]4[C@H](C)CC[C@@H]1[C@@]24OO3` [ARTESUNATE], for which the IC50 in the data set on HepG2 came to 267000 nM; with Plasmodium falciparum it was 9 nM. Further, the selectivity ratio in data set [2] was 29700.

As to `Cc1cc(Nc2ccc(S(=O)(=O)Nc3ccc(C(F)(F)F)cc3)cc2)n2nc(C(F)(F)F)nc2n1`, the IC50 is 90000 nM in the data set on HepG2, 30 nM with Plasmodium falciparum and above 50000 nM in data set [3]. Besides, the inhibition in data set [1] was 0%. Further, the selectivity ratio in data set [2] amounted to 3000.

Turning to `O=S(=O)(Nc1ccc(Cl)cc1)c1ccc(Nc2ccnc3cc(Cl)ccc23)cc1`, the values for the IC50 in the data set on HepG2 and in the data set with Plasmodium falciparum were 93000 nM and 1700 nM, respectively. Moreover, the selectivity ratio in data set [2] was above 56.

`COc1ccc(NS(=O)(=O)c2ccc(Nc3cc(C)nc4ncnn34)cc2)cc1`: the IC50 in the data set with HepG2 was 46000 nM; with Plasmodium falciparum it was 4000 nM; in data set [3], above 50000 nM. In addition, the inhibition in data set [1] worked out at 0%. In data set [2], the selectivity ratio is above 13.

Take `Cc1cc(Nc2ccc(S(=O)(=O)Nc3ccc(F)cc3)cc2)n2nc(C)nc2n1`: the IC50 in the data set with HepG2 is 150000 nM; in the data set on Plasmodium falciparum, 2700 nM; in data set [3], 1000 nM. The inhibition in data set [1] came to 0%. In addition, the selectivity ratio in data set [2] stood at 55.6.

In the case of `O=S(=O)(Nc1ccc2ccccc2c1)c1ccc(Nc2ccnc3cc(Cl)ccc23)cc1`, the IC50 in the data set on HepG2 was found to be 13000 nM; in the data set with Plasmodium falciparum it was 890 nM. Besides, the selectivity ratio in data set [2] amounted to 15.1.

As to `Cc1cc(Nc2ccc(S(=O)(=O)Nc3ccc(Cl)cc3)cc2)n2nc(C)nc2n1`, the IC50 was above 50000 nM in the data set with HepG2, 800 nM in the data set on Plasmodium falciparum and 600 nM in data set [3]. The inhibition in data set [1] was determined as 0%. Also, the selectivity ratio in data set [2] was above 62.5.

As to `Cc1cc(Nc2ccc(S(=O)(=O)Nc3ccccc3)cc2)n2nc(C)nc2n1`, the IC50 with HepG2 is 193000 nM; in the data set on Plasmodium falciparum, 6900 nM; in data set [3], above 50000 nM. Further, in data set [1], the inhibition is 0%. In data set [2], the selectivity ratio came out at 28.

Regarding `Cc1ccc(NS(=O)(=O)c2ccc(Nc3cc(C)nc4nc(C)nn34)cc2)cc1`, the IC50 in the data set with HepG2 came out at 110000 nM; with Plasmodium falciparum, 910 nM; in data set [3], 300 nM. Also, the inhibition in data set [1] was found to be 0%. Further, the selectivity ratio in data set [2] is 121.

`Cc1cc(Nc2ccc(S(=O)(=O)Nc3ccc(F)cc3)cc2)n2nc(C(F)(F)F)nc2n1`: the IC50 with HepG2 was 101000 nM; in the data set with Plasmodium falciparum, 86 nM; in data set [3] it was 500 nM. Besides, the inhibition in data set [1] stood at 0%. Further, the selectivity ratio in data set [2] turned out to be 1170.

In the case of `CCN(CC)CCCC(C)Nc1ccnc2cc(Cl)ccc12` (stereo not given) [CHLOROQUINE], the IC50 in the data set with HepG2 is 384000 nM.

Regarding `Cc1ccc(NS(=O)(=O)c2ccc(Nc3cc(C)nc4ncnn34)cc2)cc1`, the IC50 came out at 367000 nM with HepG2, 500 nM in the data set on Plasmodium falciparum and 410 nM in data set [3]. Besides, the inhibition in data set [1] amounted to 0%. Moreover, the selectivity ratio in data set [2] is above 728.

Consider `COc1ccc(NS(=O)(=O)c2ccc(Nc3cc(C)nc4nc(C)nn34)cc2)cc1`, for which the IC50 worked out at 170000 nM in the data set on HepG2, 4000 nM in the data set with Plasmodium falciparum and 1300 nM in data set [3]. Also, the inhibition in data set [1] worked out at 0%. Besides, the selectivity ratio in data set [2] is 42.5.

With `COc1ccc(NS(=O)(=O)c2ccc(Nc3cc(C)nc4nc(C(F)(F)F)nn34)cc2)cc1`, the IC50 was 93000 nM in the data set on HepG2, 800 nM in the data set with Plasmodium falciparum and 210 nM in data set [3]. Moreover, the inhibition in data set [1] worked out at 0%. The selectivity ratio in data set [2] was above 114.

Consider `Cc1ccc(NS(=O)(=O)c2ccc(Nc3cc(C)nc4nc(C(F)(F)F)nn34)cc2)cc1`, for which the IC50 in the data set on HepG2 is 54000 nM; in the data set on Plasmodium falciparum it was 32 nM; in data set [3] it was 800 nM. Besides, in data set [1], the inhibition stood at 0%. In addition, the selectivity ratio in data set [2] worked out at 1690.

`Cc1cc(Nc2ccc(S(=O)(=O)Nc3ccc(Cl)cc3)cc2)n2nc(C(F)(F)F)nc2n1`: the IC50 came to 47000 nM in the data set on HepG2, 400 nM with Plasmodium falciparum and 80 nM in data set [3]. The inhibition in data set [1] was found to be 0%. Further, in data set [2], the selectivity ratio was above 123.

For the compound `O=S(=O)(Nc1ccc(C(F)(F)F)cc1)c1ccc(Nc2ccnc3cc(Cl)ccc23)cc1`, the IC50 amounted to 23000 nM in the data set on HepG2 and 2100 nM with Plasmodium falciparum. The selectivity ratio in data set [2] was determined as 11.

Turning to `O=S(=O)(Nc1ccc(F)cc1)c1ccc(Nc2ccnc3cc(Cl)ccc23)cc1`, the IC50 with HepG2 was found to be 92000 nM; in the data set with Plasmodium falciparum, 4600 nM. For the same compound, the selectivity ratio in data set [2] is above 21.

`Cc1cc(Nc2ccc(S(=O)(=O)Nc3ccc(Cl)cc3)cc2)n2ncnc2n1`: the IC50 is 92000 nM in the data set with HepG2, 3000 nM in the data set on Plasmodium falciparum and above 50000 nM in data set [3]. Besides, in data set [1], the inhibition was determined as 0%. For the same compound, the selectivity ratio in data set [2] is above 31.

On to `Cc1cc(Nc2ccc(S(=O)(=O)Nc3ccc4ccccc4c3)cc2)n2ncnc2n1`, for which the values for the IC50 (in the data set on HepG2; in the data set with Plasmodium falciparum; in data set [3]) were 56000 nM, 230 nM and 300 nM, respectively. Also, the inhibition in data set [1] came to 0%. The selectivity ratio in data set [2] was determined as 243.

Take `Cc1cc(Nc2ccc(S(=O)(=O)Nc3ccc(F)cc3)cc2)n2ncnc2n1`: the half-inhibitory concentration (IC50) in the data set with HepG2 was found to be 367000 nM; in the data set on Plasmodium falciparum it was 2000 nM; in data set [3], 300 nM. Also, in data set [1], the inhibition was 0%. Also, the selectivity ratio in data set [2] was above 187.

Take `Cc1ccc(NS(=O)(=O)c2ccc(Nc3ccnc4cc(Cl)ccc34)cc2)cc1`: the IC50 was found to be 92000 nM with HepG2 and 970 nM in the data set with Plasmodium falciparum. In data set [2], the selectivity ratio was above 95.
